The list is a sample of the results.
PGC1a acetyl up – compounds raising PGC1a acetylation signal, primary screen, PGC1a modulator project, cell-based, U2OS, AlphaScreen, signal-increasing mode. 350,000 compounds, 0.21% hits. activation, % at 15.6 µM. overnight;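 active means every replicate reaching activation of at least 50%, whatever the mean replicate activation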;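 further: hits raise the AlphaScreen acetylation signal above neutral controls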
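System: flag-PGC1a/GCN5 U2OS cells / Input: 7000 cells/well / Compound: single test concentration per compound / Incubation: overnight compound treatment, 37 °C / Technique: AlphaScreen on lysates with anti-acetyl-lysine antibody, acceptor and donor beads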
Active calls of the source: *.

COCCCNC1CS(=O)(=O)CC1O (stereo not drawn) was read as PGC1a acetyl up -45.
Screening Cc1ccc(C)c(S(=O)(=O)N(C(=O)c2ccncc2)c2ccc(OC(=O)c3ccncc3)cc2)c1 returned PGC1a acetyl up -44.
For O=C(CSc1nnnn1-c1ccc(F)cc1)NNC(=O)c1ccco1 the results were PGC1a acetyl up -44.
Screening C=CCn1c(SCC(=O)Nc2ccc(C(=O)O)cc2)nnc1-c1cccnc1 returned PGC1a acetyl up -40.
For CCN1CCN(c2cc(C)c3cc(NC(=O)c4ccc(Br)o4)ccc3n2)CC1 the results were PGC1a acetyl up 53*.
Screening COc1cccc(-n2c(-c3cccc(S(=O)(=O)N(C)C)c3)n[nH]c2=S)c1 returned PGC1a acetyl up -56.
For Clc1ccccc1CN(Cc1ccco1)Cc1nnnn1C1CCCC1 the results were PGC1a acetyl up 132*.
Screening COc1ccc2c(c1)CCc1c(C(=O)NCCCn3ccnc3)noc1-2 returned PGC1a acetyl up -41.
CC(=O)Nc1ccc(S(=O)(=O)N2CCN(c3ccccn3)CC2)cc1 was read as PGC1a acetyl up -53.
For Cc1ccccc1OCC(=O)OCC(=O)NCc1ccc2c(c1)OCO2 the results were PGC1a acetyl up 68*.
`CCOC(=O)C(NC(=O)c1ccccc1OCC)(Nc1ncccn1)C(F)(F)F` (stereo not drawn) gave PGC1a acetyl up 70*.
`CC(=O)C1=C(O)C(=O)N(Cc2ccco2)C1c1cccc(F)c1` (stereo not drawn) gave PGC1a acetyl up -51.
C/C(=N\Nc1nc(C)cc(=O)[nH]1)C1CC1 was read as PGC1a acetyl up -41.
CC(=O)N(C)C[C@H]1Oc2cc(-c3ccc(C#N)cc3)ccc2S(=O)(=O)N([C@@H](C)CO)C[C@@H]1C was read as PGC1a acetyl up -42.
C[C@@H]1CN([C@H](C)CO)C(=O)c2cc(-c3ccccc3)cnc2O[C@H]1CN(C)C(=O)Cc1ccccn1 was read as PGC1a acetyl up -51.
For N#Cc1ccc(Cn2c(=O)c(C#N)c3n(c2=O)CCC3)cc1 the results were PGC1a acetyl up -47.
`O=C(Nc1nc2ccccc2[nH]1)c1ccc(Cl)c(S(=O)(=O)N2CCCC2)c1` gave PGC1a acetyl up -52.
For O=C(Nc1cccn2ncnc12)C(Cl)Cl the results were PGC1a acetyl up -2.
Screening Nc1[nH]ncc1N=Nc1ccc(Cl)cc1 returned PGC1a acetyl up 65*.
For COc1ccc(OCC(=O)NNC(=O)c2c(-c3ccccc3Cl)noc2C)cc1 the results were PGC1a acetyl up -62.
`CSCCC(NC(=O)OC(C)(C)C)C(=O)Oc1ccc2c(=O)c(-c3ccc4c(c3)OCCO4)coc2c1` (stereo not drawn) gave PGC1a acetyl up 73*.
`COc1ccc(C#Cc2c(-c3ccccc3)n(-c3ccccc3)c3ccc(CO)cc23)cc1` gave PGC1a acetyl up 71*.
COC(=O)/C(=C\Nc1cccc(Cl)c1C)c1ncc(C(F)(F)F)cc1Cl was read as PGC1a acetyl up -41.
Screening CCCC(=O)Nc1ccc(C(=O)N/N=C/c2cccnc2)cc1 returned PGC1a acetyl up 69*.
For O=C(Cn1nc(C(=O)O)c2ccccc2c1=O)Nc1cccc(Br)c1 the results were PGC1a acetyl up -52.
`Cc1ccc(S(=O)(=O)N2CCCC2)cc1C(=O)O` gave PGC1a acetyl up -59.
Nn1cnnc1N/N=C/c1ccc(Cl)c([N+](=O)[O-])c1 was read as PGC1a acetyl up -53.
Screening COc1ccc(CCNCc2ccc(-c3ccccc3)cc2)cc1OC returned PGC1a acetyl up -45.
For COC(=O)c1ccc2c(c1)C(C)(C)C(/C=C/c1ccccc1O)=[N+]2C the results were PGC1a acetyl up 52*.
`COc1ccc(-n2c(=O)c3c4c(sc3n3c(=S)[nH]nc23)CCC4)cc1` gave PGC1a acetyl up 234*.
COc1ccc(CN(C)C[C@H]2Oc3ccc(NC(=O)Cc4cn(C)c5ccccc45)cc3CC(=O)N([C@@H](C)CO)C[C@@H]2C)cc1 was read as PGC1a acetyl up -41.
Screening C=C1C(=O)C=C[C@]2(C)C[C@@H]3OC(=O)[C@](C)(O)[C@H]3C[C@@H]12 returned PGC1a acetyl up 178*.
CC(C)NC(=O)N(C)C[C@H]1OCCCC[C@@H](C)Oc2ccc(NC(=O)CCCN(C)C)cc2C(=O)N([C@@H](C)CO)C[C@@H]1C was read as PGC1a acetyl up -51.
For CN(C[C@H]1N[C@@H](CO)[C@@H]1c1ccc(C2=CCCC2)cc1)C(=O)c1ccc(F)cc1 the results were PGC1a acetyl up -79.
Screening C=CCNc1nc(Cl)nc(NCc2ccco2)n1 returned PGC1a acetyl up -42.
`COc1ccccc1NC(=O)/C=C1\SCC(=O)N1C` gave PGC1a acetyl up -93.
Screening COCC#Cc1ccc2c(c1)O[C@H](CN(C)C(=O)CN(C)C)[C@@H](C)CN([C@@H](C)CO)S2(=O)=O returned PGC1a acetyl up -58.
CC1(C)CC(=O)C=C(NCc2ccco2)C1 was read as PGC1a acetyl up -40.
Screening COc1cccc2c1C(=O)c1c(O)c3c(c(O)c1C2=O)C[C@@](O)(C(C)=O)C[C@@H]3O[C@H]1C[C@H](N)[C@H](O)[C@H](C)O1 returned PGC1a acetyl up -51.
For O=S(=O)(N[C@@H]1CC[C@@H](CCNS(=O)(=O)c2ccccc2Cl)O[C@H]1CO)c1ccccc1 the results were PGC1a acetyl up -62.
`COc1cccc(N2C(=O)CC(N3CCC(c4nc5ccccc5[nH]4)CC3)C2=O)c1` (stereo not drawn) gave PGC1a acetyl up 58*.
`O=C(OCn1ncc(Cl)c(Cl)c1=O)c1ccc(C(F)(F)F)cc1` gave PGC1a acetyl up 154*.
O=CNc1ccc2c(c1)Cc1cc([N+](=O)[O-])ccc1-2 was read as PGC1a acetyl up 54*.
For COc1ccc(C(=O)Sc2nncc3ccccc23)cc1 the results were PGC1a acetyl up -42.
Screening CCc1nnc(NC(=O)Cc2ccc(S(=O)(=O)N3CCCCC3)cc2)s1 returned PGC1a acetyl up 65*.
Screening C=C1C(=O)O[C@@H]2[C@H]1[C@@H](OC(=O)/C(C)=C/C)C/C(C)=C\C(=O)/C=C(\C)[C@@H]2O returned PGC1a acetyl up 198*.
Screening O=C(c1ccccc1)c1nn(-c2ccc(Cl)cc2)c(=O)cc1C(F)(F)F returned PGC1a acetyl up 179*.
For CCCCCCCCC(=O)O the results were PGC1a acetyl up -66.
COC(=O)c1ccc[n+](CC(=O)c2ccc(Br)cc2)c1 was read as PGC1a acetyl up -43.

Screens: PubChem, Broad Institute
